# A selection: hits, their analogues and other compounds. The true share with any hit is near 4.5%.
# M18AAP inhibitor = PfM18AAP enzyme inhibition. recombinant PfM18AAP, H-Glu-NHMec fluorogenic cleavage. inhibition, % at 7.35 µM. 1.2% of 290,000 active. AID 1822;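 active means inhibition above the campaign mean inhibition over all tested compounds plus 3 SD, cut at about 28% in these data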;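 further: 0% = plate median of test compound wells and 100% = 2 mM ZnCl2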
# CHOP UPR activ = apoptotic UPR (CHOP) activation | CHO-CHOP luciferase reporter, luminescence; percent of tunicamycin response over DMSO baseline | 0.34% of 330,000 active | activation, % at 10 µM | AID 449763;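 active means at 10 µM dose, activation of 40% or more, normalized to positive control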;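 further: 100% = tunicamycin at 10 µg/mL and 0% = DMSO alone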
#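 System: CHO-CHOP luciferase reporter cell line; amount: 500 cells/well; buffer or medium: F12 medium containing 10% fetal bovine serum; incubation: 6 h compound exposure at 37 °C after overnight seeding; measured by: luciferase luminescence after 10 min with Steady-Glo reagent; evaluation: % reporter activation, DMSO baseline versus tunicamycin full activation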
# p97 ATPase inh = human p97 ATPase inhibition; P55072; recombinant p97 ATPase, Kinase-Glo ATP luminescence, 3 h; inhibition, % at 8 µM; 0.42% of 220,000 active; in the data active means inhibition above about 15%;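 further: 0% = DMSO vehicle and 100% = wells lacking enzyme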
# Target sequence (P55072 whole entry, looked up): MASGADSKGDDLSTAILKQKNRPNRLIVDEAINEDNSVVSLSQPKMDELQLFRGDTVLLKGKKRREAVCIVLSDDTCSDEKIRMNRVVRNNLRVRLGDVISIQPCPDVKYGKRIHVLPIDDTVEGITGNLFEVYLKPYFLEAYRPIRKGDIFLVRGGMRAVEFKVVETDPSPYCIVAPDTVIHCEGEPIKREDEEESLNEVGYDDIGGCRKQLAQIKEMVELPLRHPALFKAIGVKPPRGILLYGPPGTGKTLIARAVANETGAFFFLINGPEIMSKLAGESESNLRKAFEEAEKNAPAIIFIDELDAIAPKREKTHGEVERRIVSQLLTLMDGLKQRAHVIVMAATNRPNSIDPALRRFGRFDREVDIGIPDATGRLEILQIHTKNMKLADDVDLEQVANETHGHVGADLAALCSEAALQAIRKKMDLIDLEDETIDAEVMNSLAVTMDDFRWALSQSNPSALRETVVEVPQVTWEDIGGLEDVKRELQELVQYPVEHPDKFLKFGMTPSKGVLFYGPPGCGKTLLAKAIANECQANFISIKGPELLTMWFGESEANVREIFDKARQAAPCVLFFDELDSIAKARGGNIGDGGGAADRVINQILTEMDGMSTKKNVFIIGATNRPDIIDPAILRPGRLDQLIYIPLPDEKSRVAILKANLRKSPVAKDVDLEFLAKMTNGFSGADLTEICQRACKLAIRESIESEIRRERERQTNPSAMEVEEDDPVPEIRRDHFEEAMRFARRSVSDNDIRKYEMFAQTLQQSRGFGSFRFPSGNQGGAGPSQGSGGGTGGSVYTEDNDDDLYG
# HCV NS3 hel inh = inhibitors of Hepatitis C virus NS3 helicase. NS3 helicase DNA unwinding, Cy5 molecular beacon fluorescence. inhibition, % at 10.9 µM. 0.56% of 290,000 active. AID 1800;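 active means inhibition above the mean of all tested compounds plus 3 SD, set per campaign, cut at about 35% in these data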;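 further: 0% = DMSO wells and 100% = thioflavine S control wells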
#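 assay system = NS3 helicase fragment of HCV | buffer or medium = MOPS pH 6.5, MgCl2, DTT, Tween20, BSA | timing = 60 min unwinding reaction at 25 °C after ATP addition | signal = Cy5 beacon fluorescence read at start and 1 h | read-out basis = % inhibition of unwinding | control set = low DMSO, high thioflavine S at 110 µM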
# UPR XBP1 act = adaptive UPR (XBP1) activation; AID 463104; CHO-XBP1 luciferase reporter, IRE1-XBP1 UPR activation, luminescence; percent of tunicamycin response, DMSO as zero; 0.33% of 330,000 active; activation, % at 20 µM;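 active means versus positive control, 20 µM dose yields 30% or more activation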;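 further: 100% = tunicamycin at 10 µg/mL and 0% = DMSO only wells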
#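 Material: IRE1-XBP1 luciferase reporter CHO line / Quantity: one thousand reporter cells per well / Buffer or medium: F12 with 10% serum / Compound: 20 µM single concentration, DMSO 1% / Times: 6 h treatment, 37 °C / Detection: Steady-Glo luciferase glow luminescence, 10 min after reagent addition / Benchmarks: tunicamycin high, DMSO low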
# CHOP inhibitor = blocks CHOP induction under ER stress. CHO-K1 CHOP-promoter luciferase, tunicamycin-induced, 15-18 h. inhibition, % at 10 µM. 3.8% of 220,000 active;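 active means compounds that reduced the stress-induced luciferase reporter signal by more than about 70% of percent inhibition, limit read from the data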;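 further: 0% = tunicamycin plus vehicle and 100% = wells without tunicamycin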
# Numbers without * were called inactive; nt = no result shown.
SMILES,M18AAP inhibitor,CHOP UPR activ,p97 ATPase inh,HCV NS3 hel inh,UPR XBP1 act,CHOP inhibitor
Cc1ccc(C(=O)n2c(N)nc3ccccc32)cc1,7.5,-9.5,-3.9,8.6,-5.6,74.8*
Cc1ccc(NC(=O)Nc2ccc(F)cc2)nc1,4.2,4.2,3.4,4.4,-0.8,77.2*
CC1(C)CC(=O)C=C(NC2=CC3OC(c4ccccc4)OCC3OC2=O)C1 (stereo unspecified),5.3,17.0,5.8,0.8,-2.5,102.9*
CCOC(=O)C1CCN(c2nc(N)c3c(N)nc(SCC(=O)O)cc3c2C#N)CC1,16.8,nt,54.7*,21.6,nt,6.8
COCCN(C(=O)COC(=O)c1cc2ccccc2cc1O)c1c(N)n(Cc2ccccc2)c(=O)[nH]c1=O,nt,-0.3,nt,nt,0.4,nt
CC(C)COc1ccc(-c2nnc(-c3ccco3)o2)cc1,0.2,-1.3,-0.4,16.4,-2.2,77.6*
CCc1cc2c3c([nH]c2cc1S(=O)(=O)NCCCOC)CC(C)(C)CC3=O,-0.6,0.8,nt,-10.9,-5.7,nt
Oc1cccc(-c2nc3ccc4ccccc4c3c3c2CCC3)c1,-8.3,4.0,2.5,-2.6,2.8,81.8*
COc1ccc(CC(=O)NNC(=O)COc2ccc(F)cc2)cc1S(=O)(=O)N1CCOCC1,nt,0.1,nt,nt,-2.9,nt
CCOC(=O)/C=C/C(=O)OCC(=O)Nc1ccc(Cl)cn1,-18.9,-3.0,-6.6,7.3,-6.4,-19.5
Cc1cccc(N2CCN(C(=O)COc3cc(=O)n(C)c4ccccc34)CC2)c1C,-7.1,0.1,-5.6,-4.9,-0.3,25.1
OCCN1CCN(C(=S)Nc2ccc(SC(F)F)cc2)CC1,2.7,-1.4,-0.9,-2.1,-3.2,31.6
NC(=O)c1ccc(NC(=O)Cc2ccc(S(=O)(=O)N3CCCCC3)cc2)cc1,nt,-0.3,nt,nt,-0.7,nt
CN1CCc2nc3sc(C(=O)NCc4ccccc4)c(N)c3cc2C1,29.2*,-0.1,-3.5,-6.0,0.3,1.2
NNC(=O)c1ccc(COc2ccc3ccccc3c2)cc1,-2.9,1.7,0.8,-1.3,-1.8,85.0*
O=C(Cn1cc2c(n1)CCCC2)NC1CCN(Cc2ccccc2)CC1,0.0,1.4,4.7,7.2,1.2,82.2*
CCCCCn1c(Sc2nc3ccccc3s2)nc2c1c(=O)[nH]c(=O)n2C,-4.2,0.5,-11.0,1.0,8.5,75.7*
O=C(NNc1ccc(Cl)cc1)c1sccc1Cl,23.4,-0.4,6.9,-11.8,2.3,-0.1
O=C(CSc1nnc(Cc2cccs2)n1C1CC1)NC1CCS(=O)(=O)C1 (stereo unspecified),nt,-1.1,nt,nt,-0.9,nt
CCc1ccccc1N1CCN(S(=O)(=O)c2ccc(F)c(C)c2)CC1,1.4,-1.8,-2.3,5.6,-1.5,74.2*
COc1ccc(Nc2oc(-c3ccc(Cl)cc3)nc2C#N)cc1,0.2,2.6,-1.6,-5.5,4.0,85.1*
CCO[C@@H]1OC(C(=O)N2CCOCC2)=C[C@H](C(C)(C)C)[C@H]1CCCO,nt,0.5,nt,nt,-2.3,nt
CCCCc1nc(Cl)c(C#N)c2c1CCCC2,-2.8,-2.9,-3.8,4.2,-0.7,87.5*
Nc1nc(Nc2ccccc2F)nc(NCc2ccco2)c1[N+](=O)[O-],3.7,2.0,4.8,-0.9,11.3,19.7
O=C(Nc1cccc(Cl)c1Cl)C1CC(=O)N(c2ccc(Br)cc2)C1 (stereo unspecified),-7.6,0.1,-2.7,3.1,-2.2,77.7*
SMILES,M18AAP inhibitor,CHOP UPR activ,p97 ATPase inh,HCV NS3 hel inh,UPR XBP1 act,CHOP inhibitor
CC(Sc1nnc(-c2cccnc2)n1C)C(=O)N1CCOCC1 (stereo unspecified),nt,-2.0,nt,nt,-0.6,nt
COc1cc(/C=C(/C#N)c2nc3ccccc3[nH]2)ccc1Oc1ncccc1[N+](=O)[O-],4.9,11.3,3.6,-9.0,21.2,91.8*
Cc1ccc(N(CC2CO2)S(=O)(=O)c2ccc([N+](=O)[O-])cc2)cc1 (stereo unspecified),-8.8,0.6,nt,3.3,-0.8,nt
O=C(CCN1C(=O)c2ccccc2S1(=O)=O)NCc1ccccc1,nt,0.5,nt,nt,-3.5,nt
COC(=O)c1ccc(NC(=S)N2CCN(Cc3cccc(C)c3)CC2)cc1,-4.4,-1.7,-3.0,-4.9,0.6,88.9*
Cc1cc(C)c2nc(-c3ccccn3)cc(C(=O)NCCc3ccc(S(N)(=O)=O)cc3)c2c1,17.3,-2.2,4.8,4.8,-2.7,89.4*
CCCN1C(=O)/C(=C/c2ccc3c(c2)OCO3)NC1=S,0.5,nt,1.2,-2.2,nt,-37.6
CC(C)c1ccc(/C=C/C(=O)Nc2nn[nH]n2)cc1,-3.5,0.0,-0.3,-6.0,-1.6,-7.6
COc1ccc2nc(NNC(=O)C3COc4ccccc4O3)sc2c1 (stereo unspecified),30.6*,2.7,11.4,-0.9,-1.3,-14.2
CCc1c(C)sc(NC(=O)c2cc(-c3cc(OC)ccc3OC)on2)c1C#N,-10.4,3.9,6.7,6.0,18.4,85.9*
COc1ccc(N2CCN(C(=O)C3CCCN(S(=O)(=O)c4ccc(C)cc4)C3)CC2)cc1 (stereo unspecified),-1.0,-1.4,nt,3.2,-3.9,nt
Cc1nc(Nc2ccc(Cl)c(Cl)c2)sc1C(=O)Nc1ccccc1,2.0,4.7,-1.6,-10.9,3.9,96.2*
Cc1ccc(-c2nnc(-c3ccccc3)o2)cc1,-6.2,0.6,-3.3,2.5,-4.4,31.4
Cc1ccc(Sc2ncnc3onc(C)c23)cc1,-3.4,7.5,1.3,0.4,3.2,26.3
C=CCSc1nc(N)c(C(=O)Nc2ccccc2)cc1C#N,1.7,-0.2,6.1,9.3,6.3,70.5*
COc1cc(/C=N/NC(=O)COc2ccccc2C)ccc1OC(=O)c1cccs1,-2.4,16.1,-1.3,-3.5,17.0,-1.8
CC(=O)c1cccc(N=Cc2c(O)ccc3ccccc23)c1,-4.2,0.4,nt,3.0,-6.4,nt
Cc1cc(Cl)ccc1OCC(=O)NCCOc1nc(N2CCCCC2)nc(N2CCOCC2)n1,-3.7,-0.5,-1.1,2.9,-1.7,89.2*
O=c1cc(NCc2ccco2)[nH]c(=O)n1-c1ccc(Br)cc1,-0.4,-1.0,5.9,19.3,-3.5,82.2*

# High-throughput results from PubChem BioAssay.
